Reference: ChEMBL document CHEMBL4038284, “Synthesis of novel quinoline-based 4,5-dihydro-1H-pyrazoles as potential anticancer, antifungal, antibacterial and antiprotozoal agents” (Eur J Med Chem, 2017)
≈ marks a conversion by molar mass, not a printed value.

Tests used:
Cryptococcus neoformans [1] = test: Growth inhibition of Cryptococcus neoformans ATCC 32264 at 7.8 ug/ml incubated for 48 hrs under dark condition by broth microdilution method relative to control; format: functional; details: ATCC 32264, 48 h, read-out: GI
Outline: (§1)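 CLSI M27-A3 broth microdilution in RPMI-1640, DMSO ≤1%. Inoculum 1-5 × 10^3 CFU/mL. Incubated 48 h at 30 °C, dark. % inhibition = 100 − (OD405 test − sterility control)/(OD405 growth control − sterility control), with growth and sterility control wells. Triplicate.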

Cryptococcus neoformans [2] = test: Growth inhibition of Cryptococcus neoformans ATCC 32264 at 125 ug/ml incubated for 48 hrs under dark condition by broth microdilution method relative to control; format: functional; details: ATCC 32264, 48 h, read-out: GI; outline: as §1
Candida albicans [3] = test: Growth inhibition of Candida albicans ATCC 10231 at 125 ug/ml incubated for 48 hrs under dark condition by broth microdilution method relative to control; format: functional; details: ATCC 10231, 48 h, read-out: GI; outline: as §1
Candida albicans [4] = test: Growth inhibition of Candida albicans ATCC 10231 at 7.8 ug/ml incubated for 48 hrs under dark condition by broth microdilution method relative to control; format: functional; details: ATCC 10231, 48 h, read-out: GI; outline: as §1
Staphylococcus aureus [5] = test: Antibacterial activity against methicillin-sensitive Staphylococcus aureus ATCC 25923 after 24 hrs by resazurin dye based microdilution assay; format: functional; details: ATCC 25923, 24 h
Outline: (§2)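 MIC taken as the lowest concentration giving visible inhibition and/or by resazurin (1 mg/mL). Gentamicin was the control. Run in duplicate, repeated at least three times.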

Candida albicans [6] = test: Growth inhibition of Candida albicans ATCC 10231 at 15.62 ug/ml incubated for 48 hrs under dark condition by broth microdilution method relative to control; format: functional; details: ATCC 10231, 48 h, read-out: GI; outline: as §1
Cryptococcus neoformans [7] = test: Growth inhibition of Cryptococcus neoformans ATCC 32264 at 15.62 ug/ml incubated for 48 hrs under dark condition by broth microdilution method relative to control; format: functional; details: ATCC 32264, 48 h, read-out: GI; outline: as §1
Cryptococcus neoformans [8] = test: Antifungal activity against Cryptococcus neoformans ATCC 32264 incubated for 48 hrs under dark condition by broth microdilution method; format: functional; details: ATCC 32264, 48 h
Outline: (§3)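 CLSI M27-A3 broth microdilution in RPMI-1640, DMSO ≤1%, compounds at 250-0.98 µg/mL final. Inoculum 1-5 × 10^3 CFU/mL. Incubated 48 h at 30 °C in a moist dark chamber, read at OD405. MIC80 and MIC50 taken from % inhibition dose-response curves (mean ± SEM, triplicate). Amphotericin B was the positive control.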

Klebsiella pneumoniae [9] = test: Antibacterial activity against ESBL positive Klebsiella pneumoniae ATCC 700603 after 24 hrs by resazurin dye based microdilution assay; format: functional; details: Klebsiella pneumoniae, 700603, 24 h; outline: as §2
Cryptococcus neoformans [10] = test: Growth inhibition of Cryptococcus neoformans ATCC 32264 at 62.5 ug/ml incubated for 48 hrs under dark condition by broth microdilution method relative to control; format: functional; details: ATCC 32264, 48 h, read-out: GI; outline: as §1
Cryptococcus neoformans [11] = test: Growth inhibition of Cryptococcus neoformans ATCC 32264 at 3.4 ug/ml incubated for 48 hrs under dark condition by broth microdilution method relative to control; format: functional; details: ATCC 32264, 48 h, read-out: GI
Escherichia coli = test: Antibacterial activity against Escherichia coli ATCC 25922 after 24 hrs by resazurin dye based microdilution assay; format: functional; details: ATCC 25922, 24 h; outline: as §2
Staphylococcus aureus [12] = test: Antibacterial activity against methicillin-resistant Staphylococcus aureus ATCC 43300 after 24 hrs by resazurin dye based microdilution assay; format: functional; details: ATCC 43300, 24 h
Outline: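 Broth microdilution in Mueller Hinton broth, inoculum 5 × 10^5 – 8 × 10^5. Compound stocks diluted in MHB with 5% DMSO and 0.1% Tween 80. Incubation 24 h at 35-37 °C. MIC is the lowest concentration with visible growth inhibition and/or by resazurin (1 mg/mL) read-out. Gentamicin as control. Run in duplicate, replicated at least three times.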

Candida albicans [13] = test: Growth inhibition of Candida albicans ATCC 10231 at 62.5 ug/ml incubated for 48 hrs under dark condition by broth microdilution method relative to control; format: functional; details: ATCC 10231, 48 h, read-out: GI; outline: as §1
Plasmodium falciparum = test: Antiplasmodial activity against chloroquine-sensitive Plasmodium falciparum 3D7 assessed as reduction in parasitic LDH activity after 48 hrs by Malstat reagent based […] method; format: functional; details: 3D7, 48 h
Outline: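 Unsynchronized P. falciparum 3D7 at 0.5% parasitemia and 1% hematocrit in RPMI with 3% Albumax II. Exposed to 100, 25, 6.25 and 1.56 µg/mL for 48 h at 37 °C under 90% N2/5% CO2/5% O2. After three freeze-thaw cycles, LDH measured with Malstat and NBT/PES, 1 h in the dark, read at 650 nm. IC50 by Probit; triplicate, ≥2 experiments.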

Klebsiella pneumoniae [14] = test: Antibacterial activity against carbapenemase positive Klebsiella pneumoniae BAA 1705 after 24 hrs by resazurin dye based microdilution assay; format: functional; details: BAA 1705, 24 h; outline: as §2
Candida albicans [15] = test: Growth inhibition of Candida albicans ATCC 10231 at 31.25 ug/ml incubated for 48 hrs under dark condition by broth microdilution method relative to control; format: functional; details: ATCC 10231, 48 h, read-out: GI; outline: as §1
Neisseria gonorrhoeae = test: Antibacterial activity against beta lactamase positive Neisseria gonorrhoeae ATCC 31426 by oxidase test; format: functional
Outline: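 Agar dilution MIC on GC agar with 1% isovitalex containing increasing compound concentrations. Plates inoculated with about 1×10^4 CFU (5 µL). MIC is the lowest concentration that inhibited growth, with growth confirmed by oxidase test. Run in duplicate, repeated at least three times.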

U-937 = test: Cytotoxicity against human U937 cells after 72 hrs by MTT assay; format: cell-based; details: u-937, 72 h
Outline: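 Exponentially growing U-937 at 1 × 10^5 cells/mL in RPMI-1640 with 10% FBS were exposed to 200, 50, 12.5 and 3.125 µg/mL for 72 h at 37 °C, 5% CO2. MTT for 3 h, stopped with isopropanol/SDS, formazan read at 570 nm, blank-corrected. LC50 by Probit from % viability against untreated cells. Triplicate, at least two independent experiments.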

Trypanosoma cruzi = test: Antitrypanosomal activity against Trypanosoma cruzi Tulahuen intracellular amastigote harboring LacZ infected in human U937 cells after 72 hrs by CPRG/Nonidet reagent based spectrophotometric method; format: functional, cell-based; details: U-937, 72 h
Outline: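 U-937 cells at 2.5 × 10^5 cells/mL in RPMI-1640 with 10% serum and 0.1 µg/mL PMA were infected with β-galactosidase-transfected Tulahuen epimastigotes at 5 parasites per cell. Infected cells were exposed to 50, 12.5, 3.125 and 0.78 µg/mL for 72 h. CPRG (100 uM) and 0.1% Nonidet P-40 were added for 3 h, read at 570 nm. EC50 by Probit. Triplicate, at least two experiments; benznidazole as reference.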

Pseudomonas aeruginosa = test: Antibacterial activity against Pseudomonas aeruginosa ATCC 27853 after 24 hrs by resazurin dye based microdilution assay; format: functional; details: ATCC 27853, 24 h; outline: as §2
Candida albicans [16] = test: Growth inhibition of Candida albicans ATCC 10231 at 3.4 ug/ml incubated for 48 hrs under dark condition by broth microdilution method relative to control; format: functional; details: ATCC 10231, 48 h, read-out: GI
Leishmania panamensis = test: Antileshmanial activity against EpiR/GFP fused Leishmania panamensis MHOM/CO/87/UA140 intracellular amastigotes infected in human […] cells after 72 hrs by flow cytometric method; format: functional, cell-based; details: MHOM/CO/87/UA140, 72 h
Outline: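 PMA-treated U-937 cells (3 × 10^5 cells/mL) infected with stationary-phase GFP L. panamensis promastigotes (15:1), 3 h at 34 °C, then washed. After 24 h, compounds added at 50, 12.5, 3.125 and 0.78 µg/mL for 72 h at 37 °C. EC50 by Probit; triplicate, two experiments.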

Staphylococcus aureus [17] = test: Antibacterial activity against vancomycin-intermediate Staphylococcus aureus after 24 hrs by resazurin dye based microdilution assay; format: functional; outline: as §2
Cryptococcus neoformans [18] = test: Growth inhibition of Cryptococcus neoformans ATCC 32264 at 250 ug/ml incubated for 48 hrs under dark condition by broth microdilution method relative to control; format: functional; details: ATCC 32264, 48 h, read-out: GI; outline: as §1
Candida albicans [19] = test: Growth inhibition of Candida albicans ATCC 10231 at 250 ug/ml incubated for 48 hrs under dark condition by broth microdilution method relative to control; format: functional; details: ATCC 10231, 48 h, read-out: GI; outline: as §1
Candida albicans [20] = test: Antifungal activity against Candida albicans ATCC 10231 incubated for 48 hrs under dark condition by broth microdilution method; format: functional; details: ATCC 10231, 48 h; outline: as §3
Cryptococcus neoformans [21] = test: Growth inhibition of Cryptococcus neoformans ATCC 32264 at 31.25 ug/ml incubated for 48 hrs under dark condition by broth microdilution method relative to control; format: functional; details: ATCC 32264, 48 h, read-out: GI; outline: as §1

## Cc1ccc(C2=NN(c3ccc(Cl)cc3)C(c3cccc(Nc4ccnc5cc(Cl)ccc45)c3)C2)cc1 (stereo not given)
Cryptococcus neoformans [1]
  inhibition of growth at 7.8 µg/mL: 6.57%
Cryptococcus neoformans [2]
  inhibition of growth at 125 µg/mL: 15.9%
Candida albicans [3]
  inhibition of growth at 125 µg/mL: 16.2%
Candida albicans [4]
  inhibition of growth at 7.8 µg/mL: 5.67%
Staphylococcus aureus [5]
  MIC: > 1000 mg/L
Candida albicans [6]
  inhibition of growth at 15.62 µg/mL: 7.27%
Cryptococcus neoformans [7]
  inhibition of growth at 15.62 µg/mL: 6.99%
Cryptococcus neoformans [8]
  MIC50: ≥ 250 mg/L
  MIC80: ≥ 250 mg/L
Klebsiella pneumoniae [9]
  MIC: > 1000 mg/L
Cryptococcus neoformans [10]
  inhibition of growth at 62.5 µg/mL: 12.9%
Cryptococcus neoformans [11]
  inhibition of growth at 3.4 µg/mL: 0%
Escherichia coli
  MIC: > 1000 mg/L
Staphylococcus aureus [12]
  MIC: > 1000 mg/L
Candida albicans [13]
  inhibition of growth at 62.5 µg/mL: 13.1%
Plasmodium falciparum
  EC50: 13.7 mg/L (≈ 26.2 µM)
Klebsiella pneumoniae [14]
  MIC: > 1000 mg/L
Candida albicans [15]
  inhibition of growth at 31.25 µg/mL: 8.37%
Neisseria gonorrhoeae
  MIC: > 1000 mg/L
U-937
  LC50: > 200 mg/L
Trypanosoma cruzi
  EC50: 21.9 mg/L (≈ 41.9 µM)
Pseudomonas aeruginosa
  MIC: > 1000 mg/L
Candida albicans [16]
  inhibition of growth at 3.4 µg/mL: 0%
Leishmania panamensis
  EC50: 49.4 mg/L (≈ 94.4 µM)
Staphylococcus aureus [17]
  MIC: > 1000 mg/L
Cryptococcus neoformans [18]
  inhibition of growth at 250 µg/mL: 22.8%
Candida albicans [19]
  inhibition of growth at 250 µg/mL: 36.5%
Candida albicans [20]
  MIC50: ≥ 250 mg/L
  MIC80: ≥ 250 mg/L
Cryptococcus neoformans [21]
  inhibition of growth at 31.25 µg/mL: 10.9%
